Results from ChEMBL document CHEMBL1141800, “Xenia diterpenoids from the formosan soft coral Xenia blumi” (2005).
Converted amounts (≈) assume the structure as drawn.

Columns and labels:
P388 = test: Cytotoxicity against mouse P388 cells; type: functional; conditions: read-out: ED50 (the source's name)
How it was run: (§1)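 In vitro cytotoxicity assay against cultured HT-29 (human colon adenocarcinoma) and P-388 (mouse lymphocytic leukemia) cells; P-388 line was supplied by an outside academic lab. Potency is reported as ED50 in μg/mL.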

HT-29 = test: Cytotoxicity against human HT-29 cells; type: functional; conditions: read-out: ED50 (the source's name); how it was run: as §1

Structure (SMILES) | EC50 (P388) [µg/mL] | EC50 (HT-29) [µg/mL]
C=C1CC[C@@H]2O[C@@]2(C)CC[C@@H]2C([C@@H](OC(C)=O)[C@H](C=C(C)C)OC(C)=O)=CO[C@H](OC(C)=O)[C@@H]12 | > 20 | > 20
C=C1CC/C=C(\C)CC[C@@H]2/C(=C/C=C/C(C)(C)O)C(=O)OC[C@@H]12 | > 20 | 8.7 (≈ 27.5 µM)
C=C1CC(=O)/C=C(/C)CC[C@@H]2/C(=C/C=C/C(C)(C)O)C(=O)OC[C@@H]12 | 0.2 (≈ 0.605 µM) | 0.5 (≈ 1.51 µM)
C=C1CC[C@@H]2O[C@@]2(C)CC[C@@H]2/C(=C\C=C\C(C)(C)O)C(=O)OC[C@@H]12 | 6.9 (≈ 20.8 µM) | 8.6 (≈ 25.9 µM)
C=C1CC[C@@H]2O[C@@]2(C)CC[C@@H]2/C(=C/C=C/C(C)(C)O)C(=O)OC[C@@H]12 | 4.7 (≈ 14.1 µM) | 5.6 (≈ 16.8 µM)
C=C1CC[C@@](C)(C=O)CC[C@@H]2/C(=C\C=C\C(C)(C)O)COC(=O)[C@@H]12 | 3.3 (≈ 9.93 µM) | 4.6 (≈ 13.8 µM)
C=C1CC[C@H](O)C(=C)CC[C@@H]2/C(=C\C=C\C(C)(C)O)COC(=O)[C@@H]12 | 3.7 (≈ 11.1 µM) | 4.9 (≈ 14.7 µM)
COC(=O)[C@@H]1[C@@H](/C(=C\C=C\C(C)(C)O)COC(C)=O)CC[C@@]2(C)C[C@]1(O)CC[C@H]2O | > 20 | > 20
